Data: article PMC11809490 (RSC Advances, 2025)
pIC50: −log10 of the molar value. Entries after “also recorded” stand apart in the source; their conditions may differ. Read-outs that look alike come from different tables or passages of the source.

Experiments:
C4-2 = experiment: MTT assay, cytotoxicity; assay type: cell-based, human
MIAPACA = experiment: MTT assay, cytotoxicity; assay type: cell-based, human; details: read-out: IC50 MIAPACA, 48 h treatment, 0.1-40 μM
Method in brief: (§1)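 Cells in medium with 10% FBS, streptomycin and penicillin; 5000 cells per well. After 12 h, test compounds added at 0.1–40 μM, with 0.1% DMSO as vehicle, for 48 h. Then serum-free medium and MTT (5 mg mL−1) at 4:1 for 4 h at 37 °C. Formazan dissolved in DMSO, absorbance at 570 nm, normalized to DMSO control. IC50 from sigmoidal variable-slope nonlinear regression.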

HEK293 = experiment: MTT assay, cytotoxicity to normal cells; assay type: cell-based, human; details: for pIC50: read-out: IC50 HEK293
Method in brief: as §1

PC3 = experiment: MTT assay, cytotoxicity; assay type: cell-based, human; details: read-out: IC50 PC3
Method in brief: as §1

22Rv1 = experiment: MTT assay, cytotoxicity; assay type: cell-based, human; details: read-out: IC50 22Rv1
Method in brief: as §1

MCF7 = experiment: MTT assay, cytotoxicity; assay type: cell-based, human; details: read-out: IC50 MCF7
Method in brief: as §1

[1] = test system: prostate, breast, epithelial cancer cells; experiment: MTT assay, all tested cancer cell lines together; assay type: cell-based, human
Method in brief: as §1

p-53 and c-jun = experiment: Level of p-53 and c-jun; assay type: cell-based
tubulin in C4-2 cells = experiment: Tubulin immunofluorescence; assay type: cell-based, human; details: 10 μM and 20 μM, 48 h
Method in brief: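 Fixed and permeabilized with ice-cold methanol. Blocked 1 h in 2% BSA/1% Triton X-100 in PBS. Tubulin antibody overnight at 4 °C, then FITC goat anti-mouse secondary 3 h in the dark. Imaged in FITC and DAPI channels.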

C4-2 cells [2] = experiment: Intracellular ROS levels, H2DCFDA staining; assay type: cell-based, human; details: 10 μM and 20 μM, 48 h
Method in brief: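 C4-2 cells on coverslips got DMSO, test compound or H2O2 (10 μM) for 48 h. The figure legend gives test compound at 10 and 20 μM. Cells washed with PBS and loaded with H2DCFDA (2 μM final) in PBS, 40 min at 37 °C. Green signal imaged in FITC channel and expressed relative to DMSO. Three independent replicates; Student's t-test.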

C4-2 cells [3] = experiment: JC-1 staining, mitochondrial depolarization; assay type: cell-based, human; details: 10 μM or 20 μM, 48 h
Method in brief: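 C4-2 cells (0.25 × 10^5) on 12 mm coverslips, seeded 12 h, then exposed to DMSO or test compound (10 or 20 μM) for 48 h. After PBS wash, incubated with JC-1 (2 μM) in PBS for 20 min. Imaged in FITC and TRITC channels: orange aggregates mark polarized mitochondria, green marks depolarized.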

C4-2 cells [4] = experiment: Clonogenic assay; assay type: cell-based, human; details: 10 μM or 20 μM, 10 days
Method in brief: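 1000 C4-2 cells plated per well and exposed to test compound at 10 or 20 μM. […] Incubated 10–12 days, washed with PBS and fixed in cold methanol:acetic acid (3:1) for 5–10 min. Colonies photographed for number and size. Run in duplicate.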

C4-2 cells [5] = experiment: Acridine orange/ethidium bromide assay; assay type: cell-based, human; details: 10 and 20 μM, 48 h
Method in brief: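 C4-2 cells (0.25 × 10^5) seeded on 12 mm coverslips for 12 h, then given DMSO or test compound (10 and 20 μM) for 48 h. After PBS wash, stained with AO (100 μg mL−1) plus EB (100 μg mL−1) in PBS for 20 min. Washed and imaged by fluorescence microscopy: FITC channel for green (AO, all cells), TRITC for red (EB, dead cells).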

[6] = read-out: IC50 C4-2, MTT, 48 h treatment, 0.1-40 μM
[7] = normal human kidney cells, MTT, 48 h
[8] = Homo sapiens, C4-2, 48 h, read-out: IC50 C4-2, MTT, 48 h treatment, 0.1-40 μM

Row | Molecule | pIC50 (C4-2; [8]) | pIC50 (HEK293; Homo sapiens, HEK293, 48 h) | pIC50 (PC3; Homo sapiens, PC-3, 48 h) | pIC50 (22Rv1; Homo sapiens, 22Rv1, 48 h) | pIC50 (MCF7; Homo sapiens, MCF7, 48 h) | cytotoxicity against the tested cancer cells, in words (SAR) [1] | also measured
1 | 2-(5-Isopropoxy-1H-indole-3-carbonyl)-3-(1-methyl-1H-indol-3-yl)acrylonitrile [21m] |  |  |  |  |  |  | pIC50 (C4-2; [6]): 4.75; pIC50 (MIAPACA): 5.80; pIC50 (HEK293; [7]): < 4.40; pIC50 (PC3; MTT, 48 h treatment, 0.1-40 μM): 4.93; pIC50 (22Rv1; MTT, 48 h treatment, 0.1-40 μM): 4.79; pIC50 (MCF7; MTT, 48 h treatment, 0.1-40 μM): 5.53
2 | 3-(1-Ethyl-1H-indol-3-yl)-2-(5-isopropoxy-1H-indole-3-carbonyl)acrylonitrile [21l] |  |  |  |  |  |  | pIC50 (C4-2; [6]): 4.58; pIC50 (MIAPACA): 4.42; pIC50 (HEK293; [7]): 4.42; pIC50 (PC3; MTT, 48 h treatment, 0.1-40 μM): 5.34; pIC50 (22Rv1; MTT, 48 h treatment, 0.1-40 μM): 5.60; pIC50 (MCF7; MTT, 48 h treatment, 0.1-40 μM): 5.10
3 | CCn1cc(/C=C(\C#N)C(=O)c2c[nH]c3ccccc23)c2ccccc21 [21a, (E)-3-(1-Ethyl-1H-indol-3-yl)-2-(1H-indole-3-carbonyl)acrylonitrile] | 5.41 | < 4.40 | 4.89 | < 4.40 | 4.99 |  | 
4 | N#CC(=Cc1cn(Cc2ccc(Cl)cc2)c2ccccc12)C(=O)c1c[nH]c2ccccc12 [21b, 3-(1-(4-Chlorobenzyl)-1H-indol-3-yl)-2-(1H-indole-3-carbonyl)acrylonitrile] | 4.87 | 4.40 | 4.97 | 4.67 | 5.16 | moderate activity | 
5 | COc1ccc2[nH]cc(C(=O)C(C#N)=Cc3cn(C)c4ccccc34)c2c1 [21c, 2-(5-Methoxy-1H-indole-3-carbonyl)-3-(1-methyl-1H-indol-3-yl)acrylonitrile] | 5.12 | < 4.40 | 4.81 | 5.91 | 4.60 |  | 
6 | CCn1cc(C=C(C#N)C(=O)c2c[nH]c3ccc(OC)cc23)c2ccccc21 [21d, 3-(1-Ethyl-1H-indol-3-yl)-2-(5-methoxy-1H-indole-3-carbonyl)acrylonitrile] | 5.10 | 4.41 | < 4.40 | 4.60 | 4.96 |  | 
7 | COc1ccc2c(C(=O)C(C#N)=Cc3cn(C)c4ccccc34)c[nH]c2c1 [21e, 2-(6-Methoxy-1H-indole-3-carbonyl)-3-(1-methyl-1H-indol-3-yl)acrylonitrile] | 4.80 | < 4.40 | 5.12 | 4.55 | 4.90 | reduced activity | 
8 | CCn1cc(C=C(C#N)C(=O)c2c[nH]c3cc(OC)ccc23)c2ccccc21 [21f, 3-(1-Ethyl-1H-indol-3-yl)-2-(6-methoxy-1H-indole-3-carbonyl)acrylonitrile] | 4.90 | 4.40 | 4.62 | < 4.40 | 4.43 | reduced activity | 
9 | COc1ccc2c(C(=O)C(C#N)=Cc3cn(Cc4ccc(Cl)cc4)c4ccccc34)c[nH]c2c1 [21g, 3-(1-(4-Chlorobenzyl)-1H-indol-3-yl)-2-(6-methoxy-1H-indole-3-carbonyl)acrylonitrile] | 4.88 | < 4.40 | 4.84 | 4.47 | 4.98 | reduced activity | 
10 | CCOc1ccc2[nH]cc(C(=O)C(C#N)=Cc3cn(C)c4ccccc34)c2c1 [21h, 2-(5-Ethoxy-1H-indole-3-carbonyl)-3-(1-methyl-1H-indol-3-yl)acrylonitrile] | 5.00 | 4.40 | 4.56 | 5.28 | 4.78 | significantly enhanced cytotoxicity | 
11 | CCOc1ccc2[nH]cc(C(=O)C(C#N)=Cc3cn(CC)c4ccccc34)c2c1 [21i, 2-(5-Ethoxy-1H-indole-3-carbonyl)-3-(1-ethyl-1H-indol-3-yl)acrylonitrile] | 5.66 | < 4.40 | 5.58 | 5.05 | 5.13 | significantly enhanced cytotoxicity | 
12 | CCCOc1ccc2[nH]cc(C(=O)C(C#N)=Cc3cn(CC)c4ccccc34)c2c1 [21j, 3-(1-Ethyl-1H-indol-3-yl)-2-(5-propoxy-1H-indole-3-carbonyl)acrylonitrile] | 6.05 | < 4.40 | 5.25 | 5.54 | 5.92 | significantly enhanced cytotoxicity; also recorded: most effective compound across all cancer cell lines tested | pIC50 (C4-2; [6]): 6.01; level of p-53 and c-jun (p-53 and c-jun): upregulate the level of p-53 and c-jun; cytotoxicity to normal HEK293 cells, in words (HEK293): no notable impact; tubulin assembly (β-tubulin antibody staining) (tubulin in C4-2 cells): significant loss of tubulin assembly; also recorded: increases tubulin depolymerization; ROS levels (DCFDA) (C4-2 cells [2]): robust increase in ROS levels; also recorded: raises the levels of ROS; mitochondrial depolarization (JC-1) (C4-2 cells [3]): induced significant mitochondrial depolarization; also recorded: induces mitochondrial depolarization; number and size of colonies (C4-2 cells [4]): significantly inhibited the number and size of colonies; also recorded: inhibits colony formation; cell death / apoptosis by AO-EB staining (C4-2 cells [5]): robust cell death; also recorded: induced substantial apoptosis
13 | CCCOc1ccc2[nH]cc(C(=O)C(C#N)=Cc3cn(C)c4ccccc34)c2c1 [21k, 3-(1-Methyl-1H-indol-3-yl)-2-(5-propoxy-1H-indole-3-carbonyl)acrylonitrile] | 4.86 | 4.40 | 4.79 | 4.55 | 4.73 |  | 
14 | COc1cc2[nH]cc(C(=O)C(C#N)=Cc3cn(C)c4ccccc34)c2cc1OC [21n, 2-(5,6-Dimethoxy-1H-indole-3-carbonyl)-3-(1-methyl-1H-indol-3-yl)acrylonitrile] | 5.99 | < 4.40 | 5.15 | 4.69 | 5.25 | improved the selectivity against prostate cancer cell lines | 
15 | CCn1cc(C=C(C#N)C(=O)c2c[nH]c3cc(OC)c(OC)cc23)c2ccccc21 [21o, 2-(5,6-Dimethoxy-1H-indole-3-carbonyl)-3-(1-ethyl-1H-indol-3-yl)acrylonitrile] | 5.23 | < 4.40 | 4.72 | 4.59 | 4.50 | improved the selectivity against prostate cancer cell lines | 
16 | COc1cc2[nH]cc(C(=O)C(C#N)=Cc3cn(Cc4ccc(Cl)cc4)c4ccccc34)c2cc1OC [21p, 3-(1-(4-Chlorobenzyl)-1H-indol-3-yl)-2-(5,6-dimethoxy-1H-indole-3-carbonyl)-acrylonitrile] | 4.51 | < 4.40 | < 4.40 | < 4.40 | < 4.40 | detrimental for the activity | 
17 | COc1ccc(C=C(C#N)C(=O)c2c[nH]c3ccccc23)cc1 [21q, 2-(1H-Indole-3-carbonyl)-3-(4-methoxyphenyl)acrylonitrile] | < 4.40 | < 4.40 | 4.43 | 4.55 | 4.60 | detrimental for the activity | 
18 | COc1ccc(C=C(C#N)C(=O)c2c[nH]c3ccccc23)cc1OC [21r, 3-(3,4-Dimethoxyphenyl)-2-(1H-indole-3-carbonyl)acrylonitrile] | < 4.40 | 4.51 | 4.60 | 4.47 | < 4.40 | detrimental for the activity | 
